Assay [1] is described as follows: Cytotoxicity against human Bel7404 cells after 72 hrs by MTT assay. Type of assay: functional, cell-based. The settings on record: BEL-7404, 72 h. The method, boiled down:
(§1)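 Cells grown in MEM with 10% fetal calf serum, penicillin and streptomycin at 37 °C, 5% CO2. Exponentially growing cells seeded in quadruplicate at 5 × 10³ per well and left 24 h before compounds (DMSO stocks) were added. After 72 h exposure, MTT added for 4 h at 37 °C, formazan dissolved in DMSO, read at 570 nm. IC50 read graphically from dose–response curves.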
(Tetrazolium dyes change colour on reduction, which living cells bring about.)

In assay [2] the test system is HL-60. Put plainly: Cytotoxicity against human HL60 cells after 72 hrs by MTT assay. The class given is functional, cell-based. The settings on record: HL-60, 72 h. In short, it runs like this:
as §1

For assay [3], the system named is HeLa. Put plainly: Cytotoxicity against human HeLa cells after 72 hrs by MTT assay. The class given is functional, cell-based. The method, boiled down: as §1
Assay [4] deals with CNE. Put plainly: Cytotoxicity against human CNE cells after 72 hrs by MTT assay. Type of assay: functional, cell-based. In short, it runs like this:
as §1

Assay [5] has as its system PC-3. Put plainly: Cytotoxicity against human PC3 cells after 72 hrs by MTT assay. The class given is functional, cell-based. The settings on record: PC-3, 72 h. The method, boiled down: as §1
The subject of assay [6] is K562. Put plainly: Cytotoxicity against human K562 cells after 72 hrs by MTT assay. The class given is functional, cell-based. In short, it runs like this:
as §1

Assay [7] can be described thus: Cytotoxicity against human ECA109 cells after 72 hrs by MTT assay. Type of assay: functional, cell-based. The settings on record: ECa-109, 72 h. In short, it runs like this: as §1
The nature of assay [8]: Cytotoxicity against human LS 174T cells after 72 hrs by MTT assay. As to conditions: LS174T. The class given is functional, cell-based. In short, it runs like this: as §1
In assay [9] the test system is KB. Put plainly: Cytotoxicity against human KB cells after 72 hrs by MTT assay. The class given is functional, cell-based. The method, boiled down: as §1
For assay [10], the system named is A549. Put plainly: Cytotoxicity against human A549 cells after 72 hrs by MTT assay. The class given is functional, cell-based. As to conditions: A549, 72 h. The method, boiled down:
as §1

The test system of assay [11] is BGC-823. Put plainly: Cytotoxicity against human BGC823 cells after 72 hrs by MTT assay. The class given is functional, cell-based. As to conditions: BGC-823, 72 h. In short, it runs like this: as §1
A short description of assay [12]: Cytotoxicity against human HO8910 cells after 72 hrs by MTT assay. The class given is functional, cell-based. The settings on record: HO-8910, 72 h. In short, it runs like this: as §1
The subject of assay [13] is K562. Put plainly: Cytotoxicity against human K562 cells at up to 8 uM by MTT assay. The class given is functional, cell-based. The settings on record: TDE = time-dependent effect. In short, it runs like this:
(§2)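 K562 cells grown in MEM with 10% fetal calf serum at 37 °C, 5% CO2, seeded in quadruplicate at 5 × 10³ per well. After 24 h, exposed to a range of concentrations for 48 or 72 h. MTT added for 4 h, formazan dissolved in DMSO, read at 570 nm. Viability expressed as % of untreated control, mean S.D. of at least three independent experiments.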

Assay [14] relates to K562. Put plainly: Cytotoxicity against human K562 cells assessed as reduction of cell viability at 8 uM after 72 hrs by MTT assay relative to control. The class given is functional. The method, boiled down: as §2
In assay [15] the test system is K562. Put plainly: Induction of apoptosis in human K562 cells using Annexin V/PI staining at 8 uM after 72 hrs by flow cytometry relative to control (reference value: 5.45%). Type of assay: functional. Background: Flow cytometry measures light scatter and fluorescence of single cells or particles in a stream.
Assay [16] concerns K562. Put plainly: Induction of apoptosis in human K562 cells using Annexin V/PI staining at 0.5 uM after 48 hrs by flow cytometry relative to control (reference value: 4.17%). Type of assay: functional.
The test system of assay [17] is K562. Put plainly: Induction of apoptosis in human K562 cells using Annexin V/PI staining at 0.5 uM after 72 hrs by flow cytometry relative to control (reference value: 5.45%). Type of assay: functional.
Assay [18] relates to K562. Put plainly: Induction of apoptosis in human K562 cells using Annexin V/PI staining at 2 uM after 48 hrs by flow cytometry relative to control (reference value: 4.17%). The class given is functional.
Assay [19] concerns K562. Put plainly: Induction of apoptosis in human K562 cells using Annexin V/PI staining at 2 uM after 72 hrs by flow cytometry relative to control (reference value: 5.45%). Type of assay: functional.
For assay [20], the system named is K562. Put plainly: Induction of apoptosis in human K562 cells using Annexin V/PI staining at 8 uM after 48 hrs by flow cytometry relative to control (reference value: 4.17%). The class given is functional.
The subject of assay [21] is K562. Put plainly: Induction of apoptosis in human K562 cells assessed as up-regulation of caspase 3 expression at up to 8 uM after 48 hrs by Western blotting. The class given is functional, cell-based. The method, boiled down: (§3)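 K562 cells treated for 48 h at the indicated concentrations, then lysed in Tris-HCl pH 7.5/NaCl buffer with protease inhibitors. Protein measured by Lowry assay. 40 µg total protein run on SDS–PAGE and blotted to PVDF. Probed overnight at 4 °C with anti-caspase-3, anti-Bax, anti-Bcl-2 and anti-β-actin, with HRP secondary and chemiluminescence. Bands quantified by densitometry, at least three independent experiments.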
Background: In western blotting, separated proteins are transferred to a membrane and probed.

Assay [22] concerns K562. Put plainly: Induction of apoptosis in human K562 cells assessed as increase of Bax/Bcl-2 ratio after 48 hrs by Western blotting. Type of assay: functional, cell-based. The method, boiled down:
as §3

Active and inactive are the calls of the source. No cut-off for these calls is given here. Bounds are passed on as bounds.

Drawing on ChEMBL document CHEMBL1221279, “Synthesis, biological evaluation, and structure-activity relationship study of novel cytotoxic aza-caffeic acid derivatives” (Bioorg Med Chem, 2010), this text covers IC50 and Activity for one molecule.

As for `CCOc1ccc(COc2c(OC)cc(/C=C/C(=O)N3CCN(Cc4ccc(Cl)c(Cl)c4)CC3)cc2OC)cc1`, the IC50 (usually the concentration that inhibits the measured activity by half) is 2 µM in assay [1]; above 200 µM in [2]; above 200 µM in [3]; above 200 µM in assay [4]; above 200 µM in assay [5]; 1.7 µM in assay [6] (K562, 72 h). The IC50 in [7] was 1.1 µM; in [8] it was above 200 µM; in [9], 0.2 µM; in assay [10] it was 63.4 µM; in assay [11] it was above 200 µM; in [12], above 200 µM. The Activity entry in assay [6] is “Dose-dependent effect”; in [13], “tde”; in assay [14], 37.9%; in assay [15], 20.38%; in assay [16], 8.26%; in assay [17], 13.71%. The Activity in assay [18] was 10.95%; in [19] it was 17.82%; in assay [20], 14.83%; in assay [22], “Dose-dependent effect”. Further, the result in [21] was Active.
